Compounds with a hit are over-represented: about 4.8% of the library has one in this group of screens.
Mot1-301 SUMO: yeast Mot1-301 growth rescue at high temperature, primary screen, SUMOylation pathway inhibitor project, S. cerevisiae, ATP luminescence, 38.5C | S. cerevisiae Mot1-301 growth rescue; percent above DMSO median, 100 means doubled | growth rescue, % at 18.8 µM | 1% of 320,000 active | AID 2716, 2010;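 active = every valid replicate shows activation above 250% relative to neutral control wells; inactive = the rest, any valid replicate at or below 250%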
T cruzi repl: inhibitors of intracellular T. cruzi growth, primary screen, luminescence, NIH3T3 host cells | T. cruzi beta-gal in NIH3T3, 90 h | inhibition, % (no concentration beside the values) | 1.4% of 300,000 active | AID 1885, 2009;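 active = mean inhibition across valid replicates above about 55%, limit read from the data; inconclusive = mean below that limit but half or more replicates reach it; inactive = mean below it, under half of replicates reach it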;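 note: signal also drops with host cell toxicity which is not excluded here; higher percent means less beta-gal luminescence so fewer parasites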
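System – NIH/3T3 host cells with β-galactosidase reporter T. cruzi · Doses – single 50 nL compound addition per well in DMSO · Reagent – 5000 T. cruzi trypomastigotes/well · Medium – Low-serum DMEM with 2% FBS · Timing – ≥90 h infection period, 3 h prior cell attachment · Evaluation – parasite load inhibition, % · Technique – GalScreen luminescence, 60 min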
WT yeast gro inh: growth inhibition of WT strain, primary screen, mitochondrial fusion inhibitor project, WT and mutant strains, chemical genetic | mitochondrial fusion phenotypic screen | inhibition, % at 10 µM | 2.1% of 190,000 active; in the data active = inhibition above about 58%; tested in S. cerevisiae
Efflux pump mplx: inhibitors of Candida efflux pumps in yeast, primary screen, S. cerevisiae, Nile Red, multiplex; S. cerevisiae Candida pump triplex; inhibition, % at 10 µM; 0.44% of 330,000 active; AID 485275, 2010;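 active = plate passing quality check with inhibition over a set limit, or well fluorescence over plate mean plus 4 SD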;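 note: Nile Red retained in pooled yeast measured as flow cytometry median fluorescence; higher means more Nile Red kept so more efflux inhibition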
CSC inhib: cancer stem cell viability inhibitors, primary screen, luminescence; cancer stem cell-like cells viability; inhibition, % at 7.5 µM; 1.1% of 300,000 active; in the data active = inhibition above about 75%; inconclusive = no clear call, values can overlap the other calls; tested in HMLE shEcad cells
Beta apoptosis: inhibitors of cytokine-induced beta cell apoptosis, primary screen, luminescence; INS-1E cytokine-induced death, ATP luminescence, 48 h; percent of positive-control rescue, neutral wells zero; protection from apoptosis, % (concentration not given with the values); 0.8% of 300,000 active;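 active = Every replicate reaches about 75%, or at least half do and their mean reaches it too, limit read from the data; inconclusive = At least half of replicates reach the limit but their mean does not; inactive = Under half of replicates reach the limit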;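 note: higher means more ATP so stronger rescue from cytokine killing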
A number is an active result; . = inactive; ? = inconclusive; / = no result shown.

SMILES | Mot1-301 SUMO | T cruzi repl | WT yeast gro inh | Efflux pump mplx | CSC inhib | Beta apoptosis
CC(=O)Nc1c(C)nn(-c2ccc([N+](=O)[O-])cc2)c1C | . | . | . | . | . | .
CCCCCCCCC1CC(C(=O)Nc2ccccc2)C(=O)O1 (configuration not stated) | . | . | / | . | . | .
Cc1cc(=O)n2[nH]c(-c3ccc(C(C)(C)C)cc3)cc2n1 | . | 63 | . | . | . | .
COc1ccccc1C1CC(c2ccccc2)=NN1S(=O)(=O)c1ccccc1 (configuration not stated) | . | . | / | . | / | .
Cc1cccc(NS(=O)(=O)c2ccc(C3CCCCC3)cc2)c1 | 792 | . | 74 | . | ? | .
NC(=S)N=Nc1c(O)n(CCCl)c2ccc(Cl)cc12 | 341.4 | . | . | . | . | .
CCN(c1ccc(NC(=O)CSCc2c(C)noc2C)cc1)C(C)C | . | / | / | . | / | .
CCCc1cc(N2CCCC(C(=O)Nc3cc(Cl)ccc3OC)C2)n2ncnc2n1 (configuration not stated) | . | / | / | . | . | /
O=C(O)c1ccc(-c2ccc(/C=N/Nc3ccc([N+](=O)[O-])cc3)o2)cc1 | . | . | / | . | . | .
CCCCn1cnc2c(c(-c3ccccc3)c(-c3ccccc3)n2Cc2ccco2)c1=N | . | . | / | . | 87 | 114
CCCCN(C(=O)c1cnccn1)c1c(N)n(CCC)c(=O)[nH]c1=O | . | / | / | . | . | .
Cc1cccc2c(=O)c(Br)c(C)n(Cc3ccccc3)c12 | . | . | . | . | . | .
CC(=O)Oc1ccccc1N(C(C)=O)S(=O)(=O)c1cccc([N+](=O)[O-])c1 | . | . | . | . | . | .
Cc1onc(-c2c(F)cccc2Cl)c1C(=O)Nc1sc2c(c1C(N)=O)CCC2 | . | . | 67 | . | / | .
C=CC[n+]1c(/C=C2\C=Cc3cc(C)ccc3N2CC)ccc2ccccc21 | . | 66 | . | . | . | 109
O=C1CCc2cc(S(=O)(=O)N3CCCC3C(=O)NC3CCCCCCC3)ccc2N1 (configuration not stated) | . | . | . | . | . | .
O=C(CSc1ccc(F)cc1)NC(=O)NCc1ccccc1 | . | . | . | . | . | .
Cc1cc(C(=O)NNc2c(Cl)cccc2Cl)n(C(C)(C)C)n1 | . | . | / | . | . | .
O=C1/C(=C/c2cccnc2)CCC/C1=C\c1cccnc1 | . | / | . | . | 103 | 100
CN1C2CCC1/C(=C\c1ccccc1)C(=O)/C2=C\c1ccccc1 | . | . | . | . | 92 | .
O=C(Nc1cc([N+](=O)[O-])ccc1Cl)C(Sc1ccccc1)c1ccccc1 (configuration not stated) | . | . | . | . | . | .
Cc1ccc(C2CC(c3ccc(Cl)cc3)=NNC2=O)cc1 (configuration not stated) | . | . | . | . | . | .
Cc1ccc(/C=C/C(=O)c2ccccc(=O)c2O)c(C)c1 | . | . | . | . | . | .
CC1=NN(c2nc3ccccc3[nH]2)C(=O)C1Cc1ccccc1 (configuration not stated) | . | . | / | . | 100 | 99
CC[n+]1ccccc1/C=C/c1ccc(N(C)C)cc1 | / | 59 | . | / | / | /
SMILES | Mot1-301 SUMO | T cruzi repl | WT yeast gro inh | Efflux pump mplx | CSC inhib | Beta apoptosis
COc1ccc(F)cc1CSc1nnnn1-c1ccc(O)cc1 | . | . | / | . | . | /
Cc1ccc(NC(=O)c2ccc3c(c2)OCCO3)cc1S(=O)(=O)Nc1cccc(Cl)c1 | . | . | . | . | . | .
Cc1ccc(C)c(/C=C/C(=O)c2ccccc(=O)c2O)c1 | . | 58 | . | . | 92 | .
CCOC(=O)CN(c1ccccc1C)S(=O)(=O)c1ccc(Cl)cc1 | . | . | / | . | . | .
CC1(C)CC(=O)C(C=Nc2ccc3[nH]ncc3c2)=C(O)C1 | . | . | 84 | . | . | .
c1ccc(C2CNCCc3ccccc32)cc1 (configuration not stated) | . | . | / | . | . | .
CN1CCN(c2ncnc3c2[nH]c2ccc(F)cc23)CC1 | . | . | . | . | . | .
COc1cccc(C2=NOC(C(=O)Nc3cccnc3Cl)C2)c1 (configuration not stated) | . | . | . | . | . | .
COC1CCN(Cc2c(C(=O)N3CCN(C4CCCCC4)CC3)nc3ccccn23)CC1 | . | 59.0 | / | . | . | .
Cc1cc2c(cc1C)CSC(c1ccccc1O)SC2 | 273 | . | . | . | . | .
Cc1cc(NC(=O)c2cc([N+](=O)[O-])cc([N+](=O)[O-])c2)no1 | . | 54.6 | / | . | . | .
O=C(Nc1nnc(C2CC2)s1)c1cc(-c2ccccc2)nn1-c1ccccc1 | . | . | 70.3 | . | . | .
Cc1cccc(C(=O)Oc2c(Br)cc(Br)cc2/C=N/NC(=O)c2ccncc2)c1 | . | . | / | . | / | .
CCCC1CCC(c2ccc(OCC)cc2)=CC1=O (configuration not stated) | . | . | / | . | . | .
CCn1cc([N+](=O)[O-])c(C(=O)Nc2nc(-c3ccc(C)cc3)c(C)s2)n1 | . | . | . | . | 102 | .
CC(=O)NC(c1ccccc1)c1cc([N+](=O)[O-])c2cccnc2c1O (configuration not stated) | . | . | . | . | 119.7 | .
Cc1ccccc1CCNC(=O)Cn1nc(C)c2c(C)n(-c3ccccc3)nc2c1=O | . | . | / | . | . | .
Nc1nonc1-n1nnc(C(=O)N/N=C/c2cc(Cl)ccc2O)c1CN1CCCCCC1 | . | 56 | / | . | ? | 91
COc1ccc(C2C=C(C34CC5CC(CC(C5)C3)C4)NC(=S)N2)cc1 (configuration not stated) | . | . | 69.8 | . | . | .
O=C(NCC1CCCO1)c1ccc(Cl)c(S(=O)(=O)N2CCCCC2)c1 (configuration not stated) | . | . | / | . | . | .
O=C1Nc2ccc(Cl)cc2[C@@](C#CC2CC2)(C(F)(F)F)O1 | . | . | 82 | . | ? | .
COc1cc(SC)ccc1C(=O)N(CC(=O)Nc1ccccc1Br)Cc1ccco1 | . | . | / | . | . | .
CNC(=S)N(C)/N=C1/C(=O)N(Cc2c(Cl)cccc2Cl)c2ccccc21 | . | / | / | . | . | .
O=C(/C=C/c1cccc([N+](=O)[O-])c1)c1ccc([N+](=O)[O-])o1 | . | 56.5 | / | . | . | 133.5
O=c1cc(N2CCCCC2)c(-c2ccccc2)nn1Cc1cccc(Cl)c1 | . | . | 86 | . | 88 | /
Cc1cc(-c2ccc(Br)s2)nc(-n2cccc2)n1 | / | . | . | / | / | /
CN1CCC(OC(=O)c2cccc(Cl)c2)CC1 | . | 60 | . | . | 117 | .

High-throughput results as filed in PubChem.
